Article PMC7932937 (Clinical Pharmacokinetics, 2020)
Like-named read-outs stand apart in the source and are kept apart here.

Columns and labels:
[1] = tested on: baseline non-HDL-cholesterol; assay: Covariate analysis on baseline non-HDL-cholesterol in the PK/PD model; assay type: in vivo, people living with HIV; conditions: coadministration, final PK/PD model covariate
Summary of the method: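 Indirect-response model linked to the final population PK model (plasma rosuvastatin by UHPLC-MS/MS; daily doses 5–20 mg). Drug inhibits kin, with kout = kin/baseline. Covariates (ARV regimen, comedications, diabetes, weight, AST, ALT, age) were tested on baseline only, by stepwise forward inclusion and backward deletion. Continuous covariates were median-centred (linear or allometric), categorical ones coded 0/1. Cholesterol was measured enzymatically (cholesterol oxidase).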

[2] = Population pharmacokinetic model; assay type: in vivo, people living with HIV
Summary of the method: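 Adults with HIV on rosuvastatin 5–20 mg daily. Plasma came from a rich-sampling study and from sparse samples at cohort visits, 0.2–38.5 h post-dose, and was assayed by UHPLC-MS/MS. Models tested one or two compartments with first-order, zero-order or mixed absorption. Absorption parameters were fixed from the rich data. Between-subject variability was log-normal; residual error additive on the log scale. Covariate thresholds: ΔOFV 3.84 forward, 7.88 backward.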

[3] = literature values ref 12, 26, 27; cited from earlier work
[4] = cited from earlier work
[5] = estimated from full PK profiles (rich sampling), without variability
[6] = coadministered with cobicistat-boosted darunavir ref 20
[7] = coadministered with ritonavir-boosted atazanavir ref 19
[8] = coadministered with ritonavir-boosted darunavir ref 9
[9] = coadministered with ritonavir-boosted lopinavir ref 30

Row | Structure (SMILES) | decrease in the baseline non-HDL-cholesterol value [1] [%] | Cl decrease with boosted PIs that the study was powered to rule out ([2]; coadministered boosted PIs, univariate analysis) [%] | absorption rate constant [2, 5] [h⁻¹] | duration of zero-order absorption [2, 5] [h] | increase in rosuvastatin Vc ([2]; in women, univariate testing, not significant in multivariate analysis) | volume of distributions [3] [L] | increase in rosuvastatin AUC0–24 [4, 6] [%] | increase in rosuvastatin Cmax [4, 6] [%] | increase in rosuvastatin AUC0–24 [4, 7] [%] | increase in rosuvastatin Cmax [4, 7] [%] | increase in rosuvastatin AUC0–24 [4, 8] [%] | increase in rosuvastatin Cmax [4, 8] [%] | increase in rosuvastatin AUC0–24 [4, 9] [%] | increase in rosuvastatin Cmax [4, 9] [%]
1 | Cc1cc(C#N)cc(C)c1Oc1nc(Nc2ccc(C#N)cc2)nc(N)c1Br [etravirine] | 14 | – | – | – | – | – | – | – | – | – | – | – | – | –
2 | CC(C)c1nc(N(C)S(C)(=O)=O)nc(-c2ccc(F)cc2)c1/C=C/[C@@H](O)C[C@@H](O)CC(=O)O [rosuvastatin] | – | ≤ 22 | 0.306 | 0.461 | three-fold | 1255 to 4870 | 93 | 277 | 213 | 600 | 48 | 143 | 110 | 370
